Screening results as filed in PubChem.
UPR CHOP act – apoptotic UPR (CHOP) activation | CHO-CHOP luciferase reporter, luminescence; percent of tunicamycin response over DMSO baseline | activation, % at 10 µM | 0.34% of 330,000 active;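 active = at 10 µM dose, activation of 40% or more, normalized to positive control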
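Material: CHO-CHOP cells, stable luciferase reporter of PERK-eIF2a-CHOP signalling; quantity: 500 reporter cells seeded per well; buffer or medium: F12 medium containing 10% fetal bovine serum; compound: one dose, 10 µM in 0.5% DMSO; incubation: 6 h compound treatment, 37 °C; measured by: Steady-Glo luciferase luminescence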
UPR XBP1 act – adaptive UPR (XBP1) activation; CHO-XBP1 luciferase reporter, IRE1-XBP1 UPR activation, luminescence; percent of tunicamycin response, DMSO as zero; activation, % at 20 µM; 0.33% of 330,000 active; AID 463104;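 active = versus positive control, 20 µM dose yields 30% or more activation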
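assay system = CHO-XBP1 luciferase reporter cells | amount = 1000 cells/well | buffer or medium = F12 plus 10% FBS | compound dosing = single point, 20 µM final compound, 1% DMSO | incubation = 16-18 h cell attachment at 37 °C, then 6 h compound exposure | detection = Steady-Glo luminescence read | controls = tunicamycin 10 µg/mL and vehicle-only wells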
HCV NS3 hel inh – inhibitors of Hepatitis C virus NS3 helicase | AID 1800 | NS3 helicase DNA unwinding, Cy5 molecular beacon fluorescence | inhibition, % at 10.9 µM | 0.56% of 290,000 active;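 active = inhibition above the mean of all tested compounds plus 3 SD, set per campaign, cut at about 35% in these data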
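Assay system: hepatitis C virus NS3 helicase domain fragment enzyme. Also added: annealed dual-labelled DNA beacon duplex, ATP-started. Timing: 1 h reaction at 25 °C, ATP-initiated. Technique: Cy5 fluorescence at 0 and 60 min, beacon hairpin quenching. Evaluation: % inhibition of unwinding. Replication: one well per compound.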
p97 ATPase inh – blocks human p97 ATPase activity; P55072; recombinant p97 ATPase, Kinase-Glo ATP luminescence, 3 h; inhibition, % at 8 µM; 0.42% of 220,000 active; AID 1481; in the data active = inhibition above about 15%
Target sequence (P55072 whole entry, looked up): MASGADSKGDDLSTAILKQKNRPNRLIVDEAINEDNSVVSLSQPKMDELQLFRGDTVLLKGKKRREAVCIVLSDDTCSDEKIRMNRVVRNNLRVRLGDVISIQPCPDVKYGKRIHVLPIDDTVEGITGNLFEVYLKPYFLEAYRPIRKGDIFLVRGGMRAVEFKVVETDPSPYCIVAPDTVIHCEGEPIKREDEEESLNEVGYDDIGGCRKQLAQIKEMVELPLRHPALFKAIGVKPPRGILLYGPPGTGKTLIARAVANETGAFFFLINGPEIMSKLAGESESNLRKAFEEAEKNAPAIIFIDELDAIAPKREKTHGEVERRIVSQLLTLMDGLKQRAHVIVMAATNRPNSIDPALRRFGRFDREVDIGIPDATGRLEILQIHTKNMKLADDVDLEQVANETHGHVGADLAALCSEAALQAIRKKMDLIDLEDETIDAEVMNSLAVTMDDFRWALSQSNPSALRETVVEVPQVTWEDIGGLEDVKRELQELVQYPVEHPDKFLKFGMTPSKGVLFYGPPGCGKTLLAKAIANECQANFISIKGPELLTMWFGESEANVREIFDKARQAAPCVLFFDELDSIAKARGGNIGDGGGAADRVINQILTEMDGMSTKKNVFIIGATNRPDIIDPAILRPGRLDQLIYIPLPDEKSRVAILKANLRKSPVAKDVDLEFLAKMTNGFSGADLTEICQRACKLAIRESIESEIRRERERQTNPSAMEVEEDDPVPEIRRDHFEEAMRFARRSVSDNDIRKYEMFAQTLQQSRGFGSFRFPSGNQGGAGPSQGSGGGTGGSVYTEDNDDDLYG
CHOP inhibitor – blocks CHOP induction under ER stress; CHO-K1 CHOP-promoter luciferase, tunicamycin-induced, 15-18 h; inhibition, % at 10 µM; 3.8% of 220,000 active; AID 2732;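 active = compounds that reduced the stress-induced luciferase reporter signal by more than about 70% of percent inhibition, limit read from the data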
PfM18AAP inh – blocks P. falciparum M18 aspartyl aminopeptidase; recombinant PfM18AAP, H-Glu-NHMec fluorogenic cleavage; inhibition, % at 7.35 µM; 1.2% of 290,000 active;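 active = inhibition above the campaign mean inhibition over all tested compounds plus 3 SD, cut at about 28% in these data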
Of the large screens only hits and unclear results are named; the others gave an inactive call. A selection: hits, their analogues and other compounds. The true share with any hit is near 4.5%.

O=C(N/N=C/c1cc(Cl)cc(Cl)c1O)c1ccncc1	CHOP inhibitor 75.5
Cc1ccc(OCC(=O)Nc2ccc(O)c(-c3nc4ccccc4o3)c2)cc1	CHOP inhibitor 88.6
CCCC(=O)NC(Nc1cccc(C(F)(F)F)c1)C(Cl)(Cl)Cl (stereo unspecified)	none
CC(C)NC(=S)N/N=C/c1ccc(C(C)(C)C)cc1	CHOP inhibitor 91
O=C1CC(c2ccco2)CC(O)=C1C=NCCN1CCN(C(=O)Nc2ccc(Cl)cc2)CC1 (stereo unspecified)	none
COc1ccc(-c2nc(SC)n(C(=O)c3ccco3)n2)cc1	CHOP inhibitor 72.2
COc1cccc([C@@H]2CC=C(C(=O)O)[C@H](c3ccc(Br)cc3)N2S(=O)(=O)c2ccc(C)cc2)c1	none (no result: HCV NS3 hel inh, p97 ATPase inh, CHOP inhibitor, PfM18AAP inh)
COC(=O)CSc1nc(N)c2c3c(sc2n1)CCCC3	PfM18AAP inh 28
O=C(Cc1coc2ccc3ccccc3c12)Nc1nnc(C2CC2)s1	none
CCOC(=O)C1=C(C)NC(C)=C(C(=O)OCC)C1c1ccccc1/C=C/C(=O)OC(C)(C)C	UPR XBP1 act 39 (no result: HCV NS3 hel inh, p97 ATPase inh, CHOP inhibitor, PfM18AAP inh)
CCCCN(CC)S(=O)(=O)c1ccc(C(=O)Nc2nnc(COC)o2)cc1	none
Cc1ccc(S(=O)(=O)N2CCOCC2)cc1NCC(=O)Nc1ccc(OC(F)(F)F)cc1	none (no result: HCV NS3 hel inh, p97 ATPase inh, CHOP inhibitor, PfM18AAP inh)
O=C1/C(=C\c2ccco2)SC(=S)N1c1ccccc1	HCV NS3 hel inh 37.4
Cc1ccc(CNC(=O)CSc2nc(N3CCCCC3)nc(N3CCCCC3)n2)cc1	CHOP inhibitor 71
O=C(/C=C/c1cc[n+](CC(=O)c2ccc3cccc4c3c2CC4)cc1)c1ccc2cccc3c2c1CC3	p97 ATPase inh 45.8
COc1ccc(C(C)=O)cc1COc1ccccc1[N+](=O)[O-]	none
CC(C)COP(=O)(OCC(C)C)C(Nc1ccccc1)c1ccc(F)cc1 (stereo unspecified)	CHOP inhibitor 75.3
CCc1ccc(NS(=O)(=O)c2ccc(OC)c(C)c2)cc1	CHOP inhibitor 85
CCC(Oc1cc(Cl)ccc1Cl)C(=O)NN1C(=O)C2C3CCC(C3=C(C)C)C2C1=O (stereo unspecified)	CHOP inhibitor 86.7
Cc1cc(NC(=O)CCl)n(-c2nc3ccccc3s2)n1	CHOP inhibitor 77
NC(=S)NCCCC(N)C(=O)O (stereo unspecified)	none (no result: UPR CHOP act, UPR XBP1 act, HCV NS3 hel inh, p97 ATPase inh, PfM18AAP inh)
CC(C)Sc1nnc2n(CCc3ccccc3)c(=O)c3c4c(sc3n12)COC(C)(C)C4	none (no result: CHOP inhibitor)
O=C(COc1cc(Cl)c(Cl)cc1Cl)Nc1cccc(O)c1	CHOP inhibitor 79
COc1cc(NC(=O)CCc2nnc3ccc(N4CCN(C)CC4)nn23)cc(OC)c1	none (no result: p97 ATPase inh, CHOP inhibitor)
C=CCOC(=O)C1=C(C)NC(SCC(N)=O)=C(C#N)C1c1ccc(C)cc1 (stereo unspecified)	none
COc1ccc(C2=NN(CC(=O)Nc3cc(C)ccc3C)C(=O)CC2)cc1	none
O=C(NNC(=O)c1ccc2c(c1)OCO2)NC1CCCCC1	PfM18AAP inh 30
Cc1cc(O)c(C(=O)/C=C/c2ccc(C(C)C)cc2)c(=O)o1	none (no result: p97 ATPase inh, CHOP inhibitor)
C=CCn1c(SCCN2CCOCC2)nc2c1c(=O)[nH]c(=O)n2C	none
COc1ccc(Sc2nnc(-c3ccccc3)cc2C#N)cc1	CHOP inhibitor 90.3
Fc1ccc(/C=N/n2c(C3CCCCC3)n[nH]c2=S)cc1	none (no result: p97 ATPase inh, CHOP inhibitor)
Cc1cccc(N(Cc2ccccc2)C(=O)CN2C(=O)NC3(CCCC3)C2=O)c1	none (no result: HCV NS3 hel inh, p97 ATPase inh, CHOP inhibitor, PfM18AAP inh)
O=C(NNC(=O)c1ccc(Br)s1)NC1CCCCC1	PfM18AAP inh 28 (no result: p97 ATPase inh, CHOP inhibitor)
COCCn1c(C2CCCCC2)nc2sc3ccccc3c(=O)c2c1=O	CHOP inhibitor 91.8
Cc1ccc(NC(=O)c2nc[nH]c2C(=O)N[C@H](C)c2ccccc2)cc1	none (no result: HCV NS3 hel inh, p97 ATPase inh, CHOP inhibitor, PfM18AAP inh)
COc1ccc(C(=O)Nc2cc(C)nn2-c2ccc(F)cc2)cc1	none (no result: p97 ATPase inh, CHOP inhibitor)
CCOc1cc(C)nc(N2CCCC(C(=O)NCc3ccccc3F)C2)n1 (stereo unspecified)	CHOP inhibitor 71
Brc1ccc(NCc2cccc3ccccc23)nc1	CHOP inhibitor 87
O=C1N/C(=N/O)S/C1=C/c1cccc([N+](=O)[O-])c1	none
COc1cccc2c1OCC(C(=O)Nc1nccs1)=C2	none (no result: p97 ATPase inh, CHOP inhibitor)
